Results published in ChEMBL document CHEMBL2390859, “Solid phase synthesis and biological evaluation of probestin as an angiogenesis inhibitor” (Bioorg Med Chem Lett, 2013).
Calls of active or inactive are those of the source.

How the values were obtained:
MDA-MB-435 [1] = assay: Antitumor activity against human MDA-MB-435 cells xenografted in chicken embryo chorioallantoic membrane assessed as inhibition of tumor volume at 20 mg/kg measured after 2 days; type: functional, organism-based; set-up: dose 20 mg/kg
Procedure, shortened: (§1)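 Under the vascularized CAM of 10-day-old chicken embryos, 500,000 human breast carcinoma MDA-MB-435 cells were implanted. Embryos were dosed systemically with 20 mg/kg on days one and two. Tumor growth and vascularity were assessed, with 8–10 separate CAMs per group.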

MDA-MB-435 [2] = assay: Antiangiogenic activity in human MDA-MB-435 cells xenografted in chicken embryo chorioallantoic membrane assessed as inhibition of blood vessel formation at 20 mg/kg measured after 2 days; type: functional, organism-based; set-up: dose 20 mg/kg; procedure, shortened: as §1
Gallus gallus [3] = assay: Antiangiogenic activity in chicken embryo chorioallantoic membrane assessed as inhibition of VEGF-induced blood vessel formation at 25 uM applied topically to filter paper surface after 48 hrs by stereo microscopic analysis; type: functional, tissue-based
Procedure, shortened: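 CAM of 10-day-old chicken embryos; angiogenesis induced with filter discs soaked in VEGF, test agent applied alongside. 8–10 separate CAMs per group.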

Gallus gallus [4] = species: Gallus gallus; settings: Chorioallantoic membrane, 10 uM
[5] = Toxicity in ip dosed BalbC mouse assessed as body weight loss administered 3 times per week measured over 6 weeks; type: organism-based; settings: in vivo
Procedure, shortened: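 Female BalbC mice, 10 weeks old and healthy, in groups of four, dosed ip at 50, 100, 200 and 300 mg/kg three times weekly. Body weight was tracked over 6 weeks, with observation for acute distress during the first 96 h after injection. MTD was defined as significant weight loss over 6 weeks (P <0.05, one-way ANOVA with Neuman–Keuls post test).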

[6] = Acute toxicity in ip dosed CDF mouse; type: organism-based; settings: in vivo
[7] = Toxicity in chicken embryo chorioallantoic membrane assessed as effect on blood vessel at 10 uM applied topically to filter paper surface after 48 hrs by stereo microscopic analysis; type: tissue-based, Gallus gallus; settings: in vivo
Mus musculus = assay: Toxicity in BalbC mouse assessed as body weight loss at 50 to 200 mg/kg, ip administered 3 times per week measured over 6 weeks; type: organism-based; set-up: dose 50-200 mg/kg, route intraperitoneal; settings: in vivo, 1008 h
Procedure, shortened: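 Healthy female BalbC mice, 10 weeks old, in groups of four, dosed intraperitoneally at 50, 100, 200 or 300 mg/kg three times weekly. Weights were tracked over 6 weeks and acute distress was watched for during the first 96 h. Significant weight loss over 6 weeks (P <0.05, one-way ANOVA with Neuman–Keuls post test) was the MTD criterion.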

Structure (SMILES)	inhibition (MDA-MB-435 [1])	inhibition (MDA-MB-435 [2])	inhibition (Gallus gallus [3])	inhibition (Gallus gallus [4])	MTD at 1008 h [5]	LD50 [6]	Activity [7]	Activity (Mus musculus)
CC(C)C[C@H](NC(=O)[C@@H](O)[C@H](N)Cc1ccccc1)C(=O)O	Active	Active	–	–	–	–	–	–
CCN(CC)CCNC(=O)c1c(C)[nH]c(/C=C2\C(=O)Nc3ccc(F)cc32)c1C	Active	Active	Active	–	–	–	–	–
CC(C)C[C@H](NC(=O)[C@@H](O)[C@H](N)Cc1ccccc1)C(=O)N1CCC[C@H]1C(=O)N1CCC[C@H]1C(=O)O [PROBESTIN]	Active	Active	–	Active	300 mg/kg	> 250 mg/kg	Non-toxic	Non-toxic
